Experimental data taken from PMC7050655 (ChemistryOpen, 2020).

What was measured:
[1] = target: human membrane bound IRAP overexpressed in HEK293 cells (Homo sapiens, UniProt Q9UIQ6); assay type: biochemical
Outline: (§1)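 HEK293T suspension cells were grown in Freestyle medium (37 °C, 8 % CO2, shaken) and transfected with PEI (2 μg/10^6 cells). Plasmid per 10^6 cells was 1.1 μg for human IRAP and 0.7 μg for human APN. Cells were harvested at 48 h. Membranes were prepared as for CHO cells, stored at −80 °C, Dounce-homogenised and diluted in assay buffer. The set-up matched the CHO assay: 1 mM L-Leu-pNA, pH 7.4 Tris/NaCl/PMSF buffer, 405 nm absorbance.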

[2] = target: human aminopeptidase N overexpressed in HEK293 cells (Homo sapiens, UniProt P15144); assay type: biochemical; conditions: for specificity for IRAP over human APN: IRAP versus human APN; for pIC50: human aminopeptidase N overexpressed in HEK293 cells
Outline: as §1

[3] = Metabolic stability in human liver microsomes; assay type: in vitro ADME
Outline: (§2)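 Part of an automated 96-well preclinical profiling panel with UPLC-MS/MS read-out. Values are mean and SD from three independent test occasions.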

[4] = Metabolic stability in rat hepatocytes; assay type: in vitro ADME; conditions: for hepatocyte CLint: Rat hep. Clint (rat hepatocytes intrinsic clearance), rat hepatocytes; for half-life: Rat hep. t 1/2, rat hepatocytes
Outline: as §2

[5] = Human plasma protein binding; assay type: in vitro ADME; conditions: PPB (human protein plasma binding)
Outline: (§3)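 Part of an automated 96-well profiling panel run in […], reporting fraction unbound and compound stability (% remaining after 18 h). Read-out by UPLC-MS/MS. Values are mean and SD from three independent test occasions.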

[6] = Human plasma stability; assay type: in vitro ADME; conditions: after 18 h incubation
Outline: as §3

[7] = target: T1, IRAP from CHO cells (Cricetulus griseus, UniProt A0A8C2M8D5); test: IRAP inhibition, membrane preparations from CHO cells, L-Leu-pNA cleavage; assay type: biochemical, Chinese hamster
T1 sequence (A0A8C2M8D5 1-1025): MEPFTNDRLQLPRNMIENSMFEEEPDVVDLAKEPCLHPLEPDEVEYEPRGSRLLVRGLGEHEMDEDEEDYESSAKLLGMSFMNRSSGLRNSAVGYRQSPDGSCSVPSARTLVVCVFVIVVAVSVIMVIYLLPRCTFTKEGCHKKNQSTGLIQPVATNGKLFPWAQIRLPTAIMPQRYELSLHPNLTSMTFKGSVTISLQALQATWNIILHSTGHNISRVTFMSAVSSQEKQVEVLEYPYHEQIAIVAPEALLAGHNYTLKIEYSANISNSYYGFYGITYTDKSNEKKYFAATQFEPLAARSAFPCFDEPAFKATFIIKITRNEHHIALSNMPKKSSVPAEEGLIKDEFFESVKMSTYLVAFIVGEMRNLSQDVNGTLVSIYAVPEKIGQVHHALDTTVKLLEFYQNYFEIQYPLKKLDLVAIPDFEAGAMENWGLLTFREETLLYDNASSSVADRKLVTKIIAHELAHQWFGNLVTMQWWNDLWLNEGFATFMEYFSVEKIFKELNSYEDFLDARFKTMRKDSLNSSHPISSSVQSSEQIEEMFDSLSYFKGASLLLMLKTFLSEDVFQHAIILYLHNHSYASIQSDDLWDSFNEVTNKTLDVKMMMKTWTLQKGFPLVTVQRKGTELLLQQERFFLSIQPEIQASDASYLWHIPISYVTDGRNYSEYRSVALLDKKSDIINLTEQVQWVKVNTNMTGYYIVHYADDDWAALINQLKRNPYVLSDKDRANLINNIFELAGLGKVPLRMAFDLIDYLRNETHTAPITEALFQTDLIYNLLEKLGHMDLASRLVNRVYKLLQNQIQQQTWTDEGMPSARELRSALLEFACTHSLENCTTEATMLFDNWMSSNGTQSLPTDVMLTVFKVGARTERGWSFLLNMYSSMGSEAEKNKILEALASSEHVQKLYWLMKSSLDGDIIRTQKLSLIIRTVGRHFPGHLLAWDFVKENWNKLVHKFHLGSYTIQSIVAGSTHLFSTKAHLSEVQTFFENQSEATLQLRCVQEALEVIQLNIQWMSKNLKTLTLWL

[8] = target: T2, IRAP (Cricetulus griseus, UniProt A0A8C2M8D5); test: Enzyme kinetics / competition studies with varied L-Leu-pNA substrate; assay type: biochemical; conditions: enzyme kinetics experiments
T2 sequence (A0A8C2M8D5 1-1025): T1 sequence (A0A8C2M8D5 1-1025)
Outline: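 Inhibitor was serially diluted (39 nM–150 μM), with four technical replicates per substrate level. Absorbance at 405 nm was read every ten minutes. The 150 μM slope defined maximal inhibition and was subtracted. Rates were fitted to uncompetitive, competitive and non-competitive models and compared; per-concentration Michaelis-Menten fits were also made.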

human aminopeptidase N overexpressed in HEK293 cells, sequence (P15144 whole entry): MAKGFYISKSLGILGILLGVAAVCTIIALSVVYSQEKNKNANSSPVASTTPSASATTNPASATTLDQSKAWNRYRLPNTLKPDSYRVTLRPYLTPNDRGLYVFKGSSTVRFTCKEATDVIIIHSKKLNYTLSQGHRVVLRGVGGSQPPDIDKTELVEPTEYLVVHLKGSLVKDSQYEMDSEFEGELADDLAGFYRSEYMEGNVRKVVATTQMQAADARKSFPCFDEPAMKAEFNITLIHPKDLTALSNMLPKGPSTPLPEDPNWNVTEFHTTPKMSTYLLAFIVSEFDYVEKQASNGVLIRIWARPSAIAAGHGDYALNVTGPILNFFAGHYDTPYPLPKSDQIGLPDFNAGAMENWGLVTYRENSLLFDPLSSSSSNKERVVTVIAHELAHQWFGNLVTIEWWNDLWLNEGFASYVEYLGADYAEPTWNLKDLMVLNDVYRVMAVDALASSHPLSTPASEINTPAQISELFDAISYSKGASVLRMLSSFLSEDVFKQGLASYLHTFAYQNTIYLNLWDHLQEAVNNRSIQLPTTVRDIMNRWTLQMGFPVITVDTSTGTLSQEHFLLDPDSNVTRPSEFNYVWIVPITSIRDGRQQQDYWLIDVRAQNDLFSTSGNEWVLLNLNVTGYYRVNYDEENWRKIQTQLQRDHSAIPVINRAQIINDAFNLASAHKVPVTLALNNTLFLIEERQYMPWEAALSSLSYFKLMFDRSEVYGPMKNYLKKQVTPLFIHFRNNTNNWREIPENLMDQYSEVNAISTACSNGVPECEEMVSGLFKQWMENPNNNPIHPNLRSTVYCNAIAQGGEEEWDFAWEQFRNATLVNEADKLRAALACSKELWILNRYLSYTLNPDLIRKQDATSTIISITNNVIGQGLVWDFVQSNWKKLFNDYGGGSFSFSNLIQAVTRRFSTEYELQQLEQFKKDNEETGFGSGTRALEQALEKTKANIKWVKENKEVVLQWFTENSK
human membrane bound IRAP overexpressed in HEK293 cells, sequence (Q9UIQ6 whole entry): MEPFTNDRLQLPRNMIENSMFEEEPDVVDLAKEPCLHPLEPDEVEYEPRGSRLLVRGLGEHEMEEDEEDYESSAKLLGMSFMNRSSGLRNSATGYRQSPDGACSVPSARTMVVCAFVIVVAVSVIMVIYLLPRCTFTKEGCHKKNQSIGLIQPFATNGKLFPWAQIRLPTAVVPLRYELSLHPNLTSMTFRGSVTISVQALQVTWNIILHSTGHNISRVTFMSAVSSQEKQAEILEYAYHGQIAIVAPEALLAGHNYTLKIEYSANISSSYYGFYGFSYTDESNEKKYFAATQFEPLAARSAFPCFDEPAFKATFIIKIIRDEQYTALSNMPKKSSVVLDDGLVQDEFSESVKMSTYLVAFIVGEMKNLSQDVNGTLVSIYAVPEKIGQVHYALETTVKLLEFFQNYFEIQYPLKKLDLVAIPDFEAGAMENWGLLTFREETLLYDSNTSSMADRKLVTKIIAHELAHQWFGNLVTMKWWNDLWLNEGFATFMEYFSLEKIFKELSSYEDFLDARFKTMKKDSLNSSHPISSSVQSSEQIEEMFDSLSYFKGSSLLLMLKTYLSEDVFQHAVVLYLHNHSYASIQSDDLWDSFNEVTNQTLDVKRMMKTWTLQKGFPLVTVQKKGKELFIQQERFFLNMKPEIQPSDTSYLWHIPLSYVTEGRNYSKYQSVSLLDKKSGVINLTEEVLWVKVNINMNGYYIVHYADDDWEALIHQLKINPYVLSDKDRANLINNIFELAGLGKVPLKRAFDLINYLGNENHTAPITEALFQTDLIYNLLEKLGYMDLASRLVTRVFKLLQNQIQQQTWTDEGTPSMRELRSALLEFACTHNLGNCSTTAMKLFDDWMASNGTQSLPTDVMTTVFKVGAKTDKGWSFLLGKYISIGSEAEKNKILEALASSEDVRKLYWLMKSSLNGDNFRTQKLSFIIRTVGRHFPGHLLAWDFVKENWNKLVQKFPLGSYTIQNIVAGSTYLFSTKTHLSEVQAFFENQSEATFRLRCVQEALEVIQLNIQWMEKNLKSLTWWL

| IC50 [1] [µM] | specificity for IRAP over human APN [2] | pIC50 [2] | half-life [3] [min] | microsomal CLint [3] [µL/min/mg] | hepatocyte CLint [4] [µL/min/1e6 cells] | half-life [4] [min] | fraction unbound [5] | Plasma stab (human plasma stability) [6] [% compound remaining] | decrease of activity compared to compound 1 [7] | mode of inhibition versus L-Leu-pNA [8] | loss of activity on hIRAP compared to IRAP from CHO-cells ([1]; hIRAP versus CHO IRAP) [fold] | Compound |
| --- | --- | --- | --- | --- | --- | --- | --- | --- | --- | --- | --- | --- |
| 50.1 | specificity for IRAP over human APN | Inactive | < 2.3 | > 300 | 91 ± 8 | 7.6 ± 0.6 | 0.14 ± 0.006 | 99±1 |  |  |  | COCCN1C(=O)c2ccccc2NC12C(=O)N(C)c1ccc(Br)cc12 (stereo not shown) [Compound 39, 5‐Bromo‐3′‐(2‐methoxyethyl)‐1‐methyl‐1′H‐spiro[indoline‐3,2′‐quinazoline]‐2,4′(3′H)‐dione] |
|  |  |  | < 2.3 | > 300 | 248 ± 5 | 2.8 ± 0.06 | 0.019 ± 0.004 | 105±7 |  |  |  | CCCCN1C(=O)c2ccccc2NC12C(=O)N(C)c1ccc(Br)cc12 (stereo not shown) [Compound 38, 5‐Bromo‐3′‐butyl‐1‐methyl‐1′H‐spiro[indoline‐3,2′‐quinazoline]‐2,4′(3′H)‐dione] |
|  |  |  | < 2.3 | > 300 | > 300 | < 2.3 | 0.0025 to 0.032 | 102±25 |  |  |  | CCc1ccccc1-c1ccc2c(c1)C1(Nc3ccccc3C(=O)N1c1ccc(C)cc1)C(=O)N2C (stereo not shown) [Compound 15, 5‐(2‐Ethylphenyl)‐1‐methyl‐3′‐(p‐tolyl)‐1′H‐spiro[indoline‐3,2′‐quinazoline]‐2,4′(3′H)‐dione] |
| 31.6 | specificity for IRAP over human APN | Inactive | < 2.3 | > 300 | 84 ± 14 | 8.5 ± 1.6 | 0.055 ± 0.004 | 97±15 |  |  |  | CN1C(=O)C2(Nc3ccccc3C(=O)N2Cc2cccnc2)c2cc(Br)ccc21 (stereo not shown) [Compound 36, 5‐Bromo‐1‐methyl‐3′‐(pyridin‐3‐ylmethyl)‐1′H‐spiro[indoline‐3,2′‐quinazoline]‐2,4′(3′H)‐dione] |
| 39.8 | specificity for IRAP over human APN | Inactive | 8.6 ± 1 | 81 ± 10 | 136 ± 22 | 5.2 ± 0.9 | 0.4 ± 0.04 | 95±2 |  |  |  | CN(C)CCN1C(=O)c2ccccc2NC12C(=O)N(C)c1ccc(Br)cc12 (stereo not shown) [Compound 40, 5‐Bromo‐3′‐(2‐(dimethylamino)ethyl)‐1‐methyl‐1′H‐spiro[indoline‐3,2′‐quinazoline]‐2,4′(3′H)‐dione] |
|  |  |  |  |  |  |  |  |  | tenfold |  |  | COc1ccc2c(c1)C1(Nc3ccccc3C(=O)N1c1ccc(C)cc1)C(=O)N2C (stereo not shown) [Compound 9, 5‐Methoxy‐1‐methyl‐3′‐(p‐tolyl)‐1′H‐spiro[indoline‐3,2′‐quinazoline]‐2,4′(3′H)‐dione] |
| 5.01 | specificity for IRAP over human APN | Inactive |  |  |  |  |  |  |  | uncompetitive inhibitor |  | CN1C(=O)C2(Nc3ccccc3C(=O)N2Cc2ccccc2)c2cc(Br)ccc21 (racemic) [Compound 32, 3′‐Benzyl‐5‐bromo‐1‐methyl‐1′H‐spiro[indoline‐3,2′‐quinazoline]‐2,4′(3′H)‐dione] |
| 12.6 | specificity for IRAP over human APN | Inactive | < 2.3 | > 300 | 132 ± 39 | 5.5 ± 1.4 | 0.041 ± 0.008 | 98±3 |  |  |  | CN1C(=O)C2(Nc3ccccc3C(=O)N2Cc2ccco2)c2cc(Br)ccc21 (stereo not shown) [Compound 37, 5‐Bromo‐3′‐(furan‐2‐ylmethyl)‐1‐methyl‐1′H‐spiro[indoline‐3,2′‐quinazoline]‐2,4′(3′H)‐dione] |
|  |  |  |  |  |  |  |  |  | tenfold |  |  | Cc1ccc(N2C(=O)c3ccccc3NC23C(=O)N(C)c2ccc(C)cc23)cc1 (stereo not shown) [Compound 10, 1,5‐Dimethyl‐3′‐(p‐tolyl)‐1′H‐spiro[indoline‐3,2′‐quinazoline]‐2,4′(3′H)‐dione] |
| 31.6 | specificity for IRAP over human APN | completely inactive | < 2.3 | > 300 | 114 ± 4 | 6.1 ± 0.2 | 0.098 ± 0.02 | 100±5 |  |  | 10 to 15 | Cc1ccc(N2C(=O)c3ccccc3NC23C(=O)N(C)c2ccc([N+](=O)[O-])cc23)cc1 (stereo not shown) [Compound 7, 1‐Methyl‐5‐nitro‐3′‐(p‐tolyl)‐1′H‐spiro[indoline‐3,2′‐quinazoline]‐2,4′(3′H)‐dione] |
